Data on one compound can be found in ChEMBL document CHEMBL4414577, “Discovery of Pyrrolo[2,3-b]pyridine (1,7-Dideazapurine) Nucleoside Analogues as Anti-Trypanosoma cruzi Agents” (J Med Chem, 2019).

The nature of series [1]: Cytotoxicity against human MRC5 SV2 cells assessed as reduction in cell viability incubated for 3 days by resazurin dye based assay. The settings on record: MRC-5 SV2, 72 h.
Series [2] in a line: Selectivity index, ratio for EC50 for human MRC5 SV2 cells to EC50 for Trypanosoma cruzi Tulahuen CL2 amastigotes infected in human MRC5 SV2 cells. The class given is toxicity, cell-based. The following applies: read-out: Ratio EC50.
Series [3] is described as follows: Drug metabolism in mouse liver microsomes assessed as CYP450-mediated metabolism by measuring parent compound remaining at 5 uM incubated for 15 mins in presence of NADPH by UPLC-MS analysis. It is filed as ADME. The following applies: read-out: Stability. The procedure, abridged: (§1)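 Compound incubated with male mouse, rat, dog or pooled human S9 fractions, with NADPH (phase I) or […], sampled at 0, 15, 30 and 60 min. Read-out is percent parent remaining. Two independent experiments of two biological replicates; diclofenac and fluconazole used as assay controls.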
For orientation: Liver microsomes are vesicles of endoplasmic reticulum, rich in cytochrome P450 enzymes.

Series [4] in a line: Drug metabolism in mouse liver microsomes assessed as UGT-mediated metabolism by measuring compound remaining at 5 uM measured immediately in presence of UDPGA by UPLC-MS analysis. It is filed as ADME. The settings on record: read-out: Stability. The procedure, abridged: as §1
Series [5] is described as follows: Drug metabolism in mouse liver microsomes assessed as UGT-mediated metabolism by measuring compound remaining at 5 uM incubated for 15 mins in presence of UDPGA by UPLC-MS analysis. It is filed as ADME. The settings on record: read-out: Stability. The procedure, abridged: as §1
The nature of series [6]: Drug metabolism in mouse liver microsomes assessed as UGT-mediated metabolism by measuring compound remaining at 5 uM incubated for 30 mins in presence of UDPGA by UPLC-MS analysis. The class given is ADME. The following applies: read-out: Stability. The procedure, abridged: as §1
The nature of series [7]: Drug metabolism in mouse liver microsomes assessed as UGT-mediated metabolism by measuring compound remaining at 5 uM incubated for 60 mins in presence of UDPGA by UPLC-MS analysis. It is filed as ADME. The settings on record: read-out: Stability. A digest of the protocol:
as §1

Series [8] in a line: Drug metabolism in rat liver microsomes assessed as CYP450-mediated metabolism by measuring parent compound remaining at 5 uM incubated for 30 mins in presence of NADPH by UPLC-MS analysis. The settings on record: read-out: Stability. It is filed as ADME. The procedure, abridged: as §1
Series [9] is described as follows: Drug metabolism in rat liver microsomes assessed as UGT-mediated metabolism by measuring compound remaining at 5 uM incubated for 15 mins in presence of UDPGA by UPLC-MS analysis. It is filed as ADME. The settings on record: read-out: Stability. The procedure, abridged:
as §1

A short description of series [10]: Drug metabolism in rat liver microsomes assessed as UGT-mediated metabolism by measuring compound remaining at 5 uM incubated for 60 mins in presence of UDPGA by UPLC-MS analysis. The following applies: read-out: Stability. It is filed as ADME. A digest of the protocol: as §1
A short description of series [11]: Drug metabolism in dog liver microsomes assessed as CYP450-mediated metabolism by measuring parent compound remaining at 5 uM measured immediately in presence of NADPH by UPLC-MS analysis. The following applies: read-out: Stability. The class given is ADME, Canis lupus familiaris. A digest of the protocol: as §1
The nature of series [12]: Drug metabolism in dog liver microsomes assessed as CYP450-mediated metabolism by measuring parent compound remaining at 5 uM incubated for 15 mins in presence of NADPH by UPLC-MS analysis. It is filed as ADME, Canis lupus familiaris. The following applies: read-out: Stability. The procedure, abridged:
as §1

A short description of series [13]: Drug metabolism in dog liver microsomes assessed as CYP450-mediated metabolism by measuring parent compound remaining at 5 uM incubated for 30 mins in presence of NADPH by UPLC-MS analysis. The settings on record: read-out: Stability. It is filed as ADME, Canis lupus familiaris. The procedure, abridged: as §1
The nature of series [14]: Drug metabolism in dog liver microsomes assessed as UGT-mediated metabolism by measuring compound remaining at 5 uM incubated for 30 mins in presence of UDPGA by UPLC-MS analysis. The class given is ADME, Canis lupus familiaris. The following applies: read-out: Stability. A digest of the protocol: as §1
Series [15] addresses T1, Cytochrome P450 (Homo sapiens, UniProt P04798+P05177+P05181+P08684+P10632+P10635+P11509+P11712+P13584+P20813+P20815+P20853+P24462+P24903+P33260+P33261+P51589+P78329+P98187+Q02928+Q08477+Q16678+Q16696+Q5TCH4+Q6VVX0+Q7Z449+Q8TAV3+Q96SQ9+Q9HB55). In words: Drug metabolism in human liver S9 fraction assessed as CYP450-mediated metabolism by measuring parent compound remaining at 5 uM measured immediately in presence of NADPH by UPLC-MS analysis. It is filed as ADME, subcellular. The settings on record: read-out: Stability. The procedure, abridged:
as §1

Series [16] has as its target T1, Cytochrome P450. In words: Drug metabolism in human liver S9 fraction assessed as CYP450-mediated metabolism by measuring parent compound remaining at 5 uM incubated for 15 mins in presence of NADPH by UPLC-MS analysis. The class given is ADME, subcellular. The following applies: read-out: Stability. The procedure, abridged:
as §1

Series [17] concerns the target T2, UDP-glucuronosyltransferases (UGTs) (Homo sapiens, UniProt O60656+O75310+O75795+P06133+P0DTE4+P0DTE5+P16662+P19224+P22309+P22310+P35503+P35504+P36537+P54855+Q6UWM9+Q9BY64+Q9HAW7+Q9HAW8+Q9HAW9). Description: Drug metabolism in human liver S9 fraction assessed as UGT-mediated metabolism by measuring compound remaining at 5 uM measured immediately in presence of UDPGA by UPLC-MS analysis. The class given is ADME, subcellular. The settings on record: read-out: Stability. The procedure, abridged:
as §1

The target in series [18] is T2, UDP-glucuronosyltransferases (UGTs). Description: Drug metabolism in human liver S9 fraction assessed as UGT-mediated metabolism by measuring compound remaining at 5 uM incubated for 30 mins in presence of UDPGA by UPLC-MS analysis. The following applies: read-out: Stability. The class given is ADME, subcellular. The procedure, abridged:
as §1

Series [19] shares this target. In words: Drug metabolism in human liver S9 fraction assessed as UGT-mediated metabolism by measuring compound remaining at 5 uM incubated for 60 mins in presence of UDPGA by UPLC-MS analysis. The class given is ADME, subcellular. The settings on record: read-out: Stability. A digest of the protocol:
as §1

Series [20] deals with Trypanosoma cruzi. Description: In vivo antitrypanosomal activity against Trypanosoma cruzi Y trypomastigotes infected in Swiss mouse assessed as reduction in parasitemia at 25 mg/kg, po administered twice daily via gavage for 5 days starting from 5 days post-infection and measured 8 days post-infection by light microscopic method relative to control. The class given is functional. Set-up: scale not given: the % may be the effect or the level left. A digest of the protocol: (§2)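 Male Swiss Webster mice (18-20 g, six per group) were infected i.p. with 10⁴ Y-strain bloodstream trypomastigotes. Treatment began at 5 dpi, only in mice with detectable parasitemia. Dosing was 25 mg/kg b.i.d. by oral gavage for 5 days, using a 2.0 mg/mL formulation in 10% EtOH, 0.1 M citrate pH 3.02. Parasites in 5 μL tail-vein blood were counted microscopically up to 30 dpi, against vehicle-treated infected mice.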

In series [21] the test system is Trypanosoma cruzi. Description: In vivo antitrypanosomal activity against Trypanosoma cruzi Y trypomastigotes infected in Swiss mouse assessed as reduction in parasitemia at 25 mg/kg, po administered twice daily via gavage for 5 days starting from 5 days post-infection and measured up to 30 days post-infection by light microscopic method relative to control. It is filed as functional. Set-up: scale not given: the % may be the effect or the level left. The procedure, abridged:
as §2

Series [22] deals with Trypanosoma cruzi. Description: Antitrypanosomal activity against Trypanosoma cruzi Y amastigotes infected in Swiss mouse primary cardiac cells replenished for every 48 hrs for 168 hrs by geimsa staining based assay. It is filed as functional, organism-based. The procedure, abridged: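 Primary mouse cardiac cells infected 24 h at 37 °C with Y-strain bloodstream trypomastigotes (parasite:host 10:1), washed, then exposed 168 h at 37 °C to serial dilutions, medium with compound renewed every 48 h. Giemsa stained; infected cells and parasites per infected cell scored in 200 host cells. EC50 from inhibition of infection index; two independent determinations.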

Series [23] is described as follows: Cytotoxicity against Swiss mouse primary cardiac cells assessed as reduction in cell viability incubated for 24 hrs by PrestoBlue dye based colorimetry.

For orientation: EC50 means the concentration needed to bring the measured effect to its halfway point. Regarding `Nc1ccnc2c1c(I)cn2[C@@H]1O[C@H](CO)[C@@H](O)[C@H]1O`, the half-maximal effective concentration (EC50) in [1] is > 64 µM; in the series with Trypanosoma cruzi [22], 0.089 µM; in series [23], > 400 µM. Further, the selectivity ratio in [2] is > 1600. Also, the remaining at 0.25 h, 5 µM was 96% in [3]; 102% in series [5]; 97% in [9]; 97% in series [12]; 99% at Cytochrome P450 [16]. Further, the remaining at 0 min, 5 µM (in series [4]; in series [11]; on Cytochrome P450 [15]; in series [17]) was 100% in each case. In addition, the remaining at 0.5 h, 5 µM in series [6] was determined as 103%; in series [8] it was 87%; in [13], 96%; in series [14] it was 94%; in series [18] it was 99%. Also, the remaining at 1 h, 5 µM in [7] is 101%; in [10] it was 94%; in series [19], 100%. The Activity with Trypanosoma cruzi [20] was 95%; in the series with Trypanosoma cruzi [21] it was 100%.
